Test results from ChEMBL document CHEMBL1275335, “Design and synthesis of 2-arylbenzimidazoles and evaluation of their inhibitory effect against Chlamydia pneumoniae” (J Med Chem, 2010).
Converted amounts (≈) assume the structure as drawn. The source made the active and inactive calls. No cut-off for these calls is given here.

Tests used:
[1] = test system: Chlamydia pneumoniae; assay: Chlamydiostatic activity against Chlamydia pneumoniae CV6 infected in human Hep2 cells after 72 hrs by fluorescence assay; type: functional, HEp-2; settings: CV6, 72 h
Method in brief: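 Confluent HEp-2 monolayers on coverslips were centrifuged with C. pneumoniae CV-6 (10^3 IFU/mL; 1700g, 45 min, 35 C). Medium was replaced with MEM containing cycloheximide 1 μg/mL and serial 2-fold compound dilutions. After 72 h at 35 C, 5% CO2, inclusions were stained with fluorescein-conjugated anti-Chlamydia LPS mAb. MIC is the lowest concentration with no IFU; titrations were run in duplicate.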

[2] = test system: Chlamydia pneumoniae; assay: Antibacterial activity against Chlamydia pneumoniae CWL029 infected in human HL cells assessed as inhibition of bacterial growth at 10 uM after 72 hrs by TR-FIA method; type: functional
Method in brief: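 HL cells were seeded at 6×10^4/well in RPMI 1640 with 7.5% FBS, 2 mM glutamine and gentamicin, then infected 24 h later with CWL-029 at MOI 0.2 plus 0.5 μg/mL cycloheximide and centrifuged 1 h. Compounds were added in six replicates for 72 h at 37 C. After methanol fixation, wells were labelled with europium-conjugated chlamydial antibody (100 ng/mL, 30 min, 37 C) and read by time-resolved fluorescence; rifampicin 0.012 μM served as control.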

[3] = test system: Escherichia coli; assay: Antibacterial activity against Escherichia coli ATCC 25922 assessed as inhibition of bacterial growth at 50 uM after 18 hrs by photometric method; type: functional, organism-based
Method in brief: (§1)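 Bacteria were dispensed with 0.01% resazurin and compound, reaching a final 50 μM; ampicillin 25 μM was the control. After 18 h at 37 C, resazurin was read photometrically at 600 nm.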

[4] = test system: Staphylococcus aureus; assay: Antibacterial activity against Staphylococcus aureus ATCC 25923 assessed as inhibition of bacterial growth at 50 uM after 18 hrs by photometric method; type: functional; method in brief: as §1
[5] = Cytotoxicity against human HL cells assessed as cell viability at 10 uM after 72 hrs by celltiter-glo analysis; type: cell-based; settings: read-out: Activity
Method in brief: (§2)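 After 72 h, viability was measured as intracellular ATP by CellTiter-Glo luminescence after partial medium replacement. Results are expressed as a percentage of cells given DMSO-adjusted medium.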

[6] = test system: Chlamydia pneumoniae; assay: Antibacterial activity against Chlamydia pneumoniae CV6 infected in human Hep2 cells assessed as minimal chlamydiocidal activity after 72 hrs by fluorescence assay; type: functional, HEp-2; settings: CV6, 72 h
Method in brief: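 CV-6 was grown in HEp-2 cells under 2-fold compound dilutions (MEM, cycloheximide 1 μg/mL, 72 h, 35 C). Drug medium was then removed, wells washed with PBS pH 7.4 and fed drug-free medium. Monolayers were disrupted, passed onto fresh monolayers, incubated and stained with fluorescein anti-LPS mAb. MCC is the lowest concentration giving no IFU in the antibiotic-free passage; run in duplicate.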

[7] = test system: HL; assay: Cytotoxicity against human HL cells at 2.5 uM after 72 hrs by celltiter-glo analysis; type: cell-based; method in brief: as §2

Row | Compound | MIC [1] [µM] | inhibition at 10 µM [2] [%] | growth inhibition (GI) [3] | growth inhibition (GI) [4] | viability at 72 h, 10 µM [5] [%] | MCC [6] [µM] | Activity [7]
1 | O=C(Nc1cccc(-c2nc3ccccc3[nH]2)c1)c1cccs1 | 196 (≈ 62.6 µg/mL) | 89 | inactive | inactive | 98 | > 196 | Non-toxic
2 | O=C(Nc1cccc(-c2nc3ccccc3[nH]2)c1)c1ccccc1 | – | 99 | inactive | inactive | 98 | – | –
3 | COc1ccc2[nH]c(-c3cccc(NC(=O)c4cccs4)c3)nc2c1 | – | 74 | inactive | inactive | 98 | – | –
4 | Cn1c(-c2cccc(NC(=O)c3cccs3)c2)nc2ccccc21 | – | 0 | inactive | inactive | 102 | – | –
5 | O=C(Nc1cccc(-c2ncc[nH]2)c1)c1cccs1 | – | 0 | – | – | 115 | – | –
6 | O=C(Nc1cccc(-c2nc3ccccc3[nH]2)c1)c1cscn1 | – | 39 | inactive | inactive | 98 | – | –
7 | Cc1ccccc1C(=O)Nc1cccc(-c2nc3ccccc3[nH]2)c1 | 6.1 (≈ 2 µg/mL) | 99 | inactive | inactive | 90 | 24.5 | Non-toxic
8 | COc1ccccc1C(=O)Nc1cccc(-c2nc3ccccc3[nH]2)c1 | – | 0 | inactive | inactive | 107 | – | –
9 | O=C(Nc1cccc(-c2nc3ccccc3o2)c1)c1cccs1 | – | 61 | – | – | 94 | – | –
10 | O=C(Nc1cccc(-c2nc3ccccc3[nH]2)c1)c1cccc(F)c1 | – | 58 | inactive | inactive | 101 | – | –
11 | COc1cccc(C(=O)Nc2cccc(-c3nc4ccccc4[nH]3)c2)c1 | – | 98 | inactive | inactive | 97 | – | –
12 | O=C(Nc1cccc(-c2nc3cc(Cl)ccc3[nH]2)c1)c1cccs1 | 196 (≈ 69.4 µg/mL) | 89 | inactive | inactive | 92 | > 196 | Non-toxic
13 | Cc1cccc2[nH]c(-c3cccc(NC(=O)c4cccs4)c3)nc12 | – | 89 | inactive | inactive | 102 | – | –
14 | O=C(Nc1cccc(-c2nc3ccccc3[nH]2)c1)c1cccc(Cl)c1 | – | 94 | inactive | inactive | 106 | – | –
15 | CC[C@H]1OC(=O)[C@H](C)[C@@H](O[C@H]2C[C@@](C)(OC)[C@@H](O)[C@H](C)O2)[C@H](C)[C@@H](O[C@@H]2O[C@H](C)C[C@H](N(C)C)[C@H]2O)[C@](C)(O)C[C@@H](C)C(=O)[C@H](C)[C@@H](O)[C@]1(C)O [ERYTHROMYCIN] | 0.17 (≈ 0.125 µg/mL) | – | – | – | – | 0.17 | –
16 | COc1ccc2[nH]c(-c3cccc(NC(=O)c4ccsc4)c3)nc2c1 | 12.6 (≈ 4.4 µg/mL) | 73 | inactive | inactive | 95 | 12.6 | Non-toxic

Row | Compound | MIC [1] [µM] | inhibition at 10 µM [2] [%] | growth inhibition (GI) [3] | growth inhibition (GI) [4] | viability at 72 h, 10 µM [5] [%] | MCC [6] [µM] | Activity [7]
17 | O=C(Nc1cccc(-c2ncc[nH]2)c1)c1ccsc1 | – | 0 | – | – | 133 | – | –
18 | Cc1ccc2[nH]c(-c3cccc(NC(=O)c4cccs4)c3)nc2c1 | 12.6 (≈ 4.2 µg/mL) | 99 | inactive | inactive | 95 | 12.6 | Non-toxic
19 | CC(C)(C)C(=O)Nc1cccc(-c2nc3ccccc3[nH]2)c1 | – | 0 | inactive | inactive | 98 | – | –
20 | O=C(Nc1cccc(-c2nc3ccccc3[nH]2)c1)c1ccoc1 | – | 78 | inactive | inactive | 101 | – | –
21 | O=C(Cc1cccs1)Nc1cccc(-c2nc3ccccc3[nH]2)c1 | – | 70 | inactive | inactive | 107 | – | –
22 | O=C(Nc1ccc(-c2nc3ccccc3[nH]2)cc1)c1cccs1 | – | 0 | inactive | inactive | 96 | – | –
23 | CC(=O)Nc1cccc(-c2nc3ccccc3[nH]2)c1 | – | 0 | inactive | inactive | 100 | – | –
24 | O=C(Nc1cccc(-c2nc3ccccc3[nH]2)c1)c1ccsc1 | > 196 | 68 | inactive | inactive | 98 | > 196 | Non-toxic
25 | COC(=O)c1cccc(C(=O)Nc2cccc(-c3nc4ccccc4[nH]3)c2)c1 | – | 99 | inactive | inactive | 99 | – | –
26 | O=C(Nc1cccc(-c2nc3ccccc3[nH]2)c1)c1ccco1 | – | 45 | inactive | inactive | 98 | – | –
27 | Cc1c(NC(=O)c2cccs2)cccc1-c1nc2ccccc2[nH]1 | – | 59 | inactive | inactive | 87 | – | –
28 | Cn1cccc1C(=O)Nc1cccc(-c2nc3ccccc3[nH]2)c1 | – | 80 | inactive | inactive | 104 | – | –
29 | COc1ccc(-c2nc3ccccc3[nH]2)cc1NC(=O)c1cccs1 | – | 52 | inactive | inactive | 101 | – | –
30 | O=S(=O)(Nc1cccc(-c2nc3ccccc3[nH]2)c1)c1ccccc1 | – | 0 | inactive | inactive | 77 | – | –
31 | O=C(Nc1cccc(-c2nc3ccccc3[nH]2)c1)c1ccccc1C(F)(F)F | – | 96 | inactive | inactive | 80 | – | –
